How the values were obtained:
[1] = target: T1, Alpha-1D adrenergic receptor (Homo sapiens, UniProt P25100); assay: (§1) Agonist potency at Alpha-1D adrenergic receptor assayed in rat-1 fibroblasts expressing human alpha1d; format: functional
T1 sequence (P25100 whole entry): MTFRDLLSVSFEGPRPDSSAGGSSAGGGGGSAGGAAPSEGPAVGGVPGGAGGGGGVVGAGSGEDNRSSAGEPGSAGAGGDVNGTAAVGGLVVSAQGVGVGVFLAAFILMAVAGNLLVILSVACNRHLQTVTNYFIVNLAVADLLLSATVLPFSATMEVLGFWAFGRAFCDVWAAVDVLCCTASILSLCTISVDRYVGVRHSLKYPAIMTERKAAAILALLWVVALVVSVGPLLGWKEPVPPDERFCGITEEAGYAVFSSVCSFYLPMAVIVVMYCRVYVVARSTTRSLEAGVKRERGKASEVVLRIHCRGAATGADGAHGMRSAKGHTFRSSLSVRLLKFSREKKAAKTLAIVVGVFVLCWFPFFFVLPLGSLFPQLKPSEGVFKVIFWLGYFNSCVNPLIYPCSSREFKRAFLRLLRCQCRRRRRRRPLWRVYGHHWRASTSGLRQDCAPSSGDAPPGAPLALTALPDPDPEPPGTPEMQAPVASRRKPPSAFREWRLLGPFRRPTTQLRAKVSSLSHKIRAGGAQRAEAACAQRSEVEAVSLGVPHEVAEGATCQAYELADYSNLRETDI
Summary of the method: (§2)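 Human α1a, α1b or α1d receptors expressed in Rat-1 fibroblasts (DMEM, 10% heat-inactivated FBS, 0.6 mg/mL G418). Cells were plated at 6000/well and grown 48 h at 37 °C. They were loaded 2 h at 37 °C with Calcium Green (4 μM), pluronic acid 0.2% and probenecid 2.5 mM in HEPES buffer pH 7.4, then read by FLIPR at room temperature: 10 s baseline, 50 s after compound. 11-point curves were expressed as % of the 40 μM phenylephrine response; top concentration typically 5 μM.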

[2] = target: T2, Alpha-1A adrenergic receptor (Homo sapiens, UniProt P35348); assay: Agonist potency at Alpha-1 adrenergic receptor assayed in rat-1 fibroblasts expressing human Alpha-1A; format: functional; summary of the method: as §2
T2 sequence (P35348 whole entry): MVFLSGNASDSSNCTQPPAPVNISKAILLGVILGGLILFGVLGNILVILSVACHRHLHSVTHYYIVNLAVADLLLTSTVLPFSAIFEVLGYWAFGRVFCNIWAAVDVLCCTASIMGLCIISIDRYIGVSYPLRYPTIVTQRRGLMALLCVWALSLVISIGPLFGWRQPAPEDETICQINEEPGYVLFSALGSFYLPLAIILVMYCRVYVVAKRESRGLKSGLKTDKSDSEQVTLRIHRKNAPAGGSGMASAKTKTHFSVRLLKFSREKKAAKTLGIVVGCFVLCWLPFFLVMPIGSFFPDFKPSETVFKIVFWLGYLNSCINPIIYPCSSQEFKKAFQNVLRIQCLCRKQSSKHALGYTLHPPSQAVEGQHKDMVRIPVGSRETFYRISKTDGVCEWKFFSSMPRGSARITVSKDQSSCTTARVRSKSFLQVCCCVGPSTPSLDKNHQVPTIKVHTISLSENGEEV

[3] = target: T3, Alpha-1B adrenergic receptor (Homo sapiens) (UniProt P35368); assay: Efficacy as % of the maximal effect observed for nonselective agonist phenylephrine in rat-1 fibroblasts expressing human Alpha-1B adrenergic receptor; format: functional
T3 sequence (whole entry): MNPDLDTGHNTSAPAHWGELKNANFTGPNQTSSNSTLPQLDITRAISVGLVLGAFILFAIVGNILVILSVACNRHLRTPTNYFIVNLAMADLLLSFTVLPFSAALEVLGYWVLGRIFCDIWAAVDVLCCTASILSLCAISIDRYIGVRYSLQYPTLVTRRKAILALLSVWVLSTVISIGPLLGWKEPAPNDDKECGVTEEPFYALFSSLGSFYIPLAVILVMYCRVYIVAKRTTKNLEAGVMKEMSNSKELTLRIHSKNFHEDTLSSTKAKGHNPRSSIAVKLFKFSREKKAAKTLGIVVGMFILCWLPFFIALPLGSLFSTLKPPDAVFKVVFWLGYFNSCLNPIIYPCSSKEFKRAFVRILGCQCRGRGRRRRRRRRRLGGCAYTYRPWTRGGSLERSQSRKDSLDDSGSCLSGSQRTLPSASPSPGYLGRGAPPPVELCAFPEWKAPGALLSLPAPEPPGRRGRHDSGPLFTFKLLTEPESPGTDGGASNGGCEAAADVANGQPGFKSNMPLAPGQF
Summary of the method: (§3)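 Rat-1 fibroblasts expressing human α1a/α1b/α1d, grown in DMEM with 10% heat-inactivated FBS and 0.6 mg/mL G418, plated 6000 cells/well and cultured 48 h at 37 °C. Loaded 2 h at 37 °C with Calcium Green (4 μM), 0.2% pluronic acid and 2.5 mM probenecid in HEPES buffer pH 7.4. FLIPR read at room temperature: 10 s baseline, then 50 s after compound. 11-point curves as % of 40 μM phenylephrine response, top concentration typically 5 μM.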

[4] = target: T1, Alpha-1D adrenergic receptor; assay: Agonist potency at Alpha-1D adrenergic receptor assayed in rat-1 fibroblasts; format: functional; summary of the method: as §3
[5] = target: T2, Alpha-1A adrenergic receptor; assay: Agonist potency at Alpha-1A adrenoceptors assayed in rat-1 fibroblasts expressing human Alpha-1A; format: functional; summary of the method: as §3
[6] = target: T4, Alpha-2A adrenergic receptor (Homo sapiens, UniProt P08913); assay: Affinity to human aAlpha-2A adrenergic receptor determined by radioligand binding techniques from chinese hamster ovary (CHO) cells; format: cell-based
T4 sequence (P08913 whole entry): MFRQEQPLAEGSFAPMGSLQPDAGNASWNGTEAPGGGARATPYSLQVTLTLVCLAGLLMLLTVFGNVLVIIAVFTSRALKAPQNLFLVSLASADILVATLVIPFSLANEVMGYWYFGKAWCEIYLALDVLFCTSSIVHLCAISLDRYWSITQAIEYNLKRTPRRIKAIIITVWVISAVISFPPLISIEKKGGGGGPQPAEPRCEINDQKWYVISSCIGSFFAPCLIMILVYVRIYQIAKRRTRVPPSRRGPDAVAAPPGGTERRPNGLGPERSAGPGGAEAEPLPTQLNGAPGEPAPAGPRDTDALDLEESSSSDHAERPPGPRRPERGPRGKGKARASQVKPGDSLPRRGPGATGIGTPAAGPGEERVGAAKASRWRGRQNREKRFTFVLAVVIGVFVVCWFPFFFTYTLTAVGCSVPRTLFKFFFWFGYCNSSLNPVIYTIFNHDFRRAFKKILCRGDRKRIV

[7] = target: T5, Alpha-1D adrenergic receptor (Homo sapiens) (UniProt P25100); assay: as §1; format: functional; summary of the method: as §3
T5 sequence (whole entry): T1 sequence (P25100 whole entry)

[8] = target: T6, Alpha-1A adrenergic receptor (Homo sapiens) (UniProt P35348); assay: Efficacy as % of the maximal effect observed for nonselective agonist phenylephrine in rat-1 fibroblasts expressing human alpha1; format: functional; summary of the method: as §3
T6 sequence (whole entry): T2 sequence (P35348 whole entry)

[9] = target: T7, Alpha-1B adrenergic receptor (Homo sapiens, UniProt P35368); assay: Agonist potency at alpha-1b adrenoceptors assayed in rat-1 fibroblasts expressing human Alpha-1B adrenergic receptor; format: functional; summary of the method: as §2
T7 sequence (P35368 whole entry): T3 sequence (whole entry)

[10] = target: T1, Alpha-1D adrenergic receptor; assay: Agonist potency at aAlpha-1D adrenergic receptor assayed in rat-1 fibroblasts expressing human Alpha-1D adrenergic receptor; format: functional; summary of the method: as §2

SMILES	Max [3]	other results
C[S+]([O-])c1ccccc1NCC1=NCCN1 (configuration not stated)		EC50 [1]: > 100 µM; EC50 [2]: 0.49 µM
CS(=O)(=O)c1ccc(Cl)cc1NCC1=NCCN1	103%	
CSc1ccccc1NCC1=NCCN1		EC50 [4]: 0.00891 µM; EC50 [5]: 0.00457 µM
CCCS(=O)(=O)c1ccccc1NCC1=NCCN1		Ki [6]: > 7.94 µM; pEC5 [7]: < 4
CSc1ccc(F)cc1NCC1=NCCN1	92%	
CSc1ccc(C)cc1NCC1=NCCN1	96%	
CS(=O)(=O)c1c(F)cccc1NCC1=NCCN1		Max [8]: 93%
CC(C)Sc1ccccc1NCC1=NCCN1	29%	
COc1ccc(SC)c(NCC2=NCCN2)c1	92%	
CSc1ccc(C(F)(F)F)cc1NCC1=NCCN1	114%	
CSc1c(F)cccc1NCC1=NCCN1	48%	
CS(=O)(=O)c1cc(Cl)ccc1NCC1=NCCN1		EC50 [9]: > 100 µM
CSc1cc(F)ccc1NCC1=NCCN1	78%	
CSc1ccc(Cl)cc1NCC1=NCCN1	103%	
Cc1ccc(S(C)(=O)=O)c(NCC2=NCCN2)c1	91%	
CS(=O)(=O)c1cc(F)ccc1NCC1=NCCN1		EC50 [10]: > 100 µM
CCSc1ccccc1NCC1=NCCN1	82%	
CS(=O)(=O)c1ccccc1NCC1=NCCN1		EC50 [1]: > 100 µM; EC50 [2]: 0.0562 µM

Reference: ChEMBL document CHEMBL1135421, “2-(Anilinomethyl)imidazolines as alpha1 adrenergic receptor agonists: the discovery of alpha1a subtype selective 2'-alkylsulfonyl-substituted analogues” (J Med Chem, 2002)
